Measured values published in article PMC5362268 (Cell, 2017).
Converted amounts (≈) assume the structure as drawn. “And” between values parts separate entries of the source, which are not always exact repeats. Equal values may be shown once.

Assays:
KRAS^G12D-GppNHp = KRAS^G12D-GppNHp (Homo sapiens, UniProt P01116, G12D); assay: Isothermal titration calorimetry; assay type: binding
Summary of the method: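 Test compound in the cell at 200 µM (1.25% DMSO); protein in the syringe at 2.0 mM, DMSO-matched. Run at 25 °C: 19 × 2 µl injections, 180 s apart; reference power 5 µcal/sec.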

GDP complex of KRAS^G12D = GDP complex of KRAS^G12D (Homo sapiens, UniProt P01116, G12D); assay: MST, GDP-bound KRAS^G12D; assay type: binding; details: compared with GppNHp-bound KRAS^G12D
KRAS^G12D D38A = KRAS^G12D D38A (Homo sapiens, UniProt P01116, D38A/G12D); assay: MST, D38A point mutant; assay type: binding; details: compared with KRAS^G12D
KRAS^G12D I36N = KRAS^G12D I36N (Homo sapiens, UniProt P01116, G12D/I36N); assay: MST, I36N point mutant; assay type: binding; details: compared with KRAS^G12D
HRAS^wt = HRAS^wt (Homo sapiens, UniProt P01112); assay: MST with RAS GTPases; assay type: binding; details: selectivity panel, GppNHp-loaded
Chain of HRAS^wt (P01112 whole entry): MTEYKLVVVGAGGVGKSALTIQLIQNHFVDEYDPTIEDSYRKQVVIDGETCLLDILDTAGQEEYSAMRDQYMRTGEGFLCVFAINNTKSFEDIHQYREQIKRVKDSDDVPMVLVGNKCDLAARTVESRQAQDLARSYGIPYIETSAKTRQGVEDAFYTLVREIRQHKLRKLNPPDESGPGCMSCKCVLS

NRAS^wt = NRAS^wt (Homo sapiens, UniProt P01111); assay: MST with RAS GTPases; assay type: binding; details: selectivity panel, GppNHp-loaded
Chain of NRAS^wt (P01111 whole entry): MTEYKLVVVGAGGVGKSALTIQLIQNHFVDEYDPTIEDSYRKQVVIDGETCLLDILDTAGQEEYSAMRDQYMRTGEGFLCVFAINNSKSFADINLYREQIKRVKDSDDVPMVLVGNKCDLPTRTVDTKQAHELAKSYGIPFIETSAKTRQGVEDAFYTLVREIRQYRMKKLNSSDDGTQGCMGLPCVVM

RRAS2 = RRAS2 (Homo sapiens, UniProt P62070); assay: MST with RAS GTPases; assay type: binding; details: selectivity panel, GppNHp-loaded
Chain of RRAS2 (P62070 whole entry): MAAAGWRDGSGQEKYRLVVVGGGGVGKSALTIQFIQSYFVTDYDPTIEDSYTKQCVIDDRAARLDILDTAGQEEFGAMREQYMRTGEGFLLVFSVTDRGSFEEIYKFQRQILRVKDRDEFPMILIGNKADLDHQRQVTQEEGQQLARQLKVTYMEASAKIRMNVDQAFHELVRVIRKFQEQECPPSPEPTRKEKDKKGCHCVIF

DLD-1 cells = assay: Pan-RAS siRNA knockdown and viability; assay type: cell-based, human; details: 24 h
Summary of the method: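 DLD-1 cells reverse-transfected in 6-well plates with siRNA pools against HRAS, KRAS and NRAS, or a non-targeting pool. Cells then re-suspended in serum-free RPMI and seeded at 10,000 cells/well in 384-well plates overnight. Dilution series added from 10× stocks in serum-free Opti-mem; 24 h incubation; viability by CellTiter-Glo.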

[1] = tested on: BRAF^V600E-CAAX-expressing MEF cells; assay: Viability assay in mouse embryo fibroblasts; assay type: cell-based
[2] = tested on: T-ALL cells with wild-type NRAS; assay: Viability of primary T-ALL patient samples; assay type: cell-based, human; details: 5 μM, 72 h, four patient samples
Summary of the method: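 Primary T-ALL lymphoblasts, 250,000 per well in 24-well plates, in triplicate. Treated with DMSO vehicle or test compound across 1 to 5 μM for 72 h. Viability by flow-based kit with counting beads, gating out GFP+ stromal cells and PI+ dead cells and particles.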

[3] = tested on: MDA-MB-231 cell line (KRAS^G13D); assay: Multicellular tumor spheroids; assay type: cell-based, human; details: low-adherence plates, 72 h
SW480 (KRAS^G12V) = assay: Multicellular tumor spheroids; assay type: cell-based, human; details: low-adherence plates, 72 h
[4] = tested on: pERK and pAKT in Hras^−/−; Nras^−/−; Kras^flox/flox MEFs; assay: Western blots of mouse embryo fibroblasts; assay type: cell-based; details: treatment for 0.6 h, 1 h or 16 h, EGF stimulated
Summary of the method: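 MEFs seeded at 0.25 million/well in DMEM with Glutamax, 10% heat-inactivated FBS and P/S, grown to 80% confluence, then serum-starved 24 h. Serum-free treatment with 5 μM test compound for 35 min or 1 h, or 2 μM for 16 h, then EGF 10 ng/ml for 15 min. Quantified as (phospho/tubulin)/(total/tubulin), normalised to DMSO.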

[5] = tested on: pERK and pAKT in BRAF-CAAX-containing MEFs; assay: Western blots of mouse embryo fibroblasts; assay type: cell-based; details: compared with Kras MEFs
Summary of the method: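 MEFs seeded at 0.25 million/well in DMEM with Glutamax, 10% heat-inactivated FBS and P/S. Serum-starved 24 h, then given test compound in serum-free medium; EGF 10 ng/ml for 15 min where indicated. Band intensities background-subtracted; pERK and pAKT expressed as (phospho/tubulin)/(total/tubulin) and normalised to DMSO.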

[6] = tested on: pERK and pAKT in HT-1080 cells (NRAS^Q61K); assay: Western blots of RAS signaling; assay type: cell-based, human
Summary of the method: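 Cells seeded 16 h before use in DMEM with 10% or 2% FBS plus P/S. Compound added in serum-free DMEM or DMEM 2% FBS for the indicated times. Lysis in HEPES pH 7.4 buffer with phosphatase and protease inhibitors; SDS-PAGE, PVDF transfer, Li-COR blocking, primary antibodies (1:1000) overnight at 4 °C.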

[7] = tested on: CRAF-bound RAS in BJeLR cells; assay: Cell-based RAS pulldown; set-up: species or system human
Summary of the method: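 BJeLR cells seeded 16 h before use in DMEM with 10% FBS. Medium then replaced with serum-free medium containing the test compound or a reference inhibitor (from 10 mM DMSO stocks), 24 h. c-RAF bound to RAS proteins was determined by pulldown.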

[8] = Microsomal stability assay; assay type: in vitro ADME; details: human, over 120 minutes
Summary of the method: (§1)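 Liver microsomes incubated in 100 mM phosphate buffer, pH 7.4, supplemented with an NADPH-regenerating system (solutions A and B).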

[9] = Microsomal stability assay; assay type: in vitro ADME; details: mouse, over 120 minutes
Summary of the method: as §1

[10] = tested on: phosphorylated ERK in MDA-MB-231 xenograft; assay: Pharmacodynamic study using MDA-MB-231 cells; assay type: in vivo, mouse; details: 30 mg/kg IP once per day for 6 d, vs vehicle
Summary of the method: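 Eight-week-old athymic nude mice received 8 million MDA-MB-231 cells subcutaneously. After 4 d they were grouped at ~128 mm³ tumours and dosed IP once daily for 6 d with 30 mg/kg in 5% DMSO HBSS pH 4, or with that vehicle. Tumours were then analysed for phosphorylated ERK.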

KP^f/fC mice = assay: Toxicity in KP^f/fC mouse study; assay type: in vivo; details: 30 mg/kg IP once daily
[11] = tested on: pAKT (S473), pERK1/2 and cleaved caspase-3 in KP^f/fC pancreatic tumors; assay: KP^f/fC mouse pharmacodynamic study; assay type: in vivo; details: post- vs pre-treatment tumor samples
K mouse weights on study = assay type: in vivo; details: individual mice
[12] = Solubility of compound 3144; assay type: physicochemical

NC1(C(=O)NCCCn2cc(-c3ccc(OC(F)(F)F)cc3)c3cc(CN4CCN(Cc5c(Cl)cccc5Cl)CC4)ccc32)CCNCC1 [compound 3144, 4-amino-N-(3-(5-((4-(2,6-dichlorobenzyl)piperazin-1-yl)methyl)-3-(4-(trifluoromethoxy)phenyl)-1H-indol-1-yl)propyl)piperidine-4-carboxamide]
Kd (KRAS^G12D-GppNHp): 17.8 ± 4.5 µM
affinity for the GDP complex (GDP complex of KRAS^G12D): reduced affinity
binding affinity to D38A mutant (KRAS^G12D D38A): reduced binding affinity
binding affinity to I36N mutant (KRAS^G12D I36N): reduced binding affinity
binding by MST (HRAS^wt): detected binding
binding by MST (NRAS^wt): detected binding
binding by MST (RRAS2): weak binding
concentration up to which cells were resistant (DLD-1 cells; DLD-1 (KRAS^G13D), high cell density, no RAS knockdown): > 20 µM
effect of combined HRAS, NRAS and KRAS knockdown on compound lethality (DLD-1 cells; si-panRAS vs non-targeting siRNA, CellTiter-Glo): sensitization
concentrations showing lethality ([1]; BRAF^V600E-CAAX-expressing MEFs): ≥ 20 µM
sensitivity after Kras excision and BRAF^V600E-CAAX introduction ([1]; compared with Kras^lox/lox MEFs): resistance
effect on viability [2]: no observable effect on viability
spheroid size [3]: decreased in size in a dose-dependent manner
spheroid size (SW480 (KRAS^G12V)): decreased in size in a dose-dependent manner
pERK and pAKT abundance [4]: moderately decreased
pERK and pAKT abundance [5]: more resistant
pERK and pAKT abundance [6]: somewhat decreased
EGF-induced pAKT and pERK abundance ([6]; 10 ng/mL EGF 15 min): suppressed to a degree
CRAF-bound RAS [7]: decreased
stability in liver microsomes [8]: relatively stable
stability in liver microsomes [9]: relatively stable
tumor pERK levels [10]: somewhat decreased
toxicity (KP^f/fC mice): Toxicity was observed
cleaved caspase-3 in tumor [11]: modest increase
pAKT (S473) and pERK1/2 in tumor ([11]; 30 mg/kg IP once daily): decrease
K mouse weights (K mouse weights on study; day 1 on study): 19.1 and 14.5 and 22.9 and 26.1 and 18.5
K mouse weights (K mouse weights on study; day 2 on study): 18.4 and 14.1 and 21.6 and 24.7 and 17.4
K mouse weights (K mouse weights on study; day 3 on study): 18.6 and 14.2 and 20.7 and 23.6 and 17
K mouse weights (K mouse weights on study; day 4 on study): 17.5 and 14.2 and 20.1 and 23.27 and 17.7
K mouse weights (K mouse weights on study; day 5 on study): 17.5 and 13.63 and 19.8 and 22.7 and 16.5
concentration without visible precipitation ([12]; aqueous buffers (e.g., phosphate buffered saline), room temperature, 1.5% DMSO): ≥ 250 µM
solubility ([12]; aqueous solutions, aqueous buffer, kinetic from dmso stock): 5 µM (≈ 3.59 µg/mL)
